Data set [1] relates to Staphylococcus aureus. Nature of the data set: Antibacterial activity against methicillin-resistant Staphylococcus aureus ATCC 43300 assessed as reduction in bacterial growth by CLSI protocol based broth microdilution method. In kind it is functional. The method, boiled down: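 Dose-response broth assay in duplicate, 8 points from 0.25 to 32 µg/mL, against MRSA ATCC 43300, with a positive antibiotic control. MIC is the lowest concentration giving full growth inhibition, per CLSI guidelines.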

Data set [2] can be described thus: Cytotoxicity against human HEK293 cells. In kind it is cell-based.
The next data set deals with Erythrocyte. Nature of the data set: Hemolytic activity against human RBC. In kind it is ADME, cell-based.
Data set [3] deals with Staphylococcus aureus. The experiment in a line: Antibacterial activity against methicillin-resistant Staphylococcus aureus ATCC 43300 assessed as reduction in bacterial growth at 32 ug/ml by CLSI protocol based broth microdilution method relative to control. The class given is functional. The gist of the method:
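Primary single-concentration broth screen at 32 µg/mL in duplicate (n = 2) against MRSA ATCC 43300. Mean % growth inhibition was calculated relative to growth and media controls.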
A general note: Broth dilution looks for growth in wells or tubes with falling amounts of substance.

The structures appear in SMILES notation. Converted amounts (≈) assume the structure as drawn. Bounds are passed on as bounds.

Regarding `CCCCCCCCCC(=O)C1=C(O)/C(=C/c2ccccc2)N(C(C)=O)C1=O`, the MIC (commonly the lowest concentration found to suppress growth) with Staphylococcus aureus [1] amounted to 4 µg/mL (≈ 10.4 µM). The CC50 (as a rule, the concentration giving 50% cytotoxicity) in data set [2] was above 32 µg/mL. Further, the HC10 in the data set with Erythrocyte is 20.4 µg/mL.

As to `CCCCCCCC(=O)C1=C(O)/C(=C/c2ccccc2)N(C(C)=O)C1=O`, the MIC with Staphylococcus aureus [1] worked out at 4 µg/mL (≈ 11.3 µM). In data set [2], this compound displayed a CC50 above 32 µg/mL. In the data set with Erythrocyte, this compound displayed an HC10 above 32 µg/mL.

As for `CCCCCCCCCCCCCC(=O)C1=C(O)/C(=C/c2ccccc2)N(C(C)=O)C1=O`, the MIC with Staphylococcus aureus [1] worked out at 4 µg/mL (≈ 9.1 µM). In data set [2], this compound yielded a CC50 above 32 µg/mL. For the same compound, the HC10 in the data set with Erythrocyte is above 32 µg/mL.

As for `CCCCCCCCCCCCCCCC(=O)C1=C(O)/C(=C/c2ccccc2)N(C(C)=O)C1=O`, in the data set with Staphylococcus aureus [1], the MIC came to 4 µg/mL (≈ 8.55 µM). The CC50 in data set [2] was above 32 µg/mL. Moreover, the HC10 in the data set on Erythrocyte was above 32 µg/mL.

Take `CC(=O)C1=C(O)/C(=C/c2ccc(Cl)cc2)N(C(C)=O)C1=O`: in the data set with Staphylococcus aureus [3], the inhibition (in general, the relative decrease from the control value, in per cent) at 32 µg/mL came out at 45.1%.

Regarding `CCCC(=O)C1=C(O)/C(=C/c2ccc(OC)cc2)N(C(C)=O)C1=O`, the inhibition at 32 µg/mL in the data set with Staphylococcus aureus [3] was in the range of 73.1 to 99.2%. The MIC with Staphylococcus aureus [1] came to 32 µg/mL (≈ 97.2 µM). Also, in data set [2], the CC50 is above 32 µg/mL. For the same compound, the HC10 in the data set on Erythrocyte was above 32 µg/mL.

On to `CC(=O)C1=C(O)/C(=C/c2ccc(C(F)(F)F)cc2)N(C(C)=O)C1=O`, for which the inhibition at 32 µg/mL in the data set with Staphylococcus aureus [3] was found to be 61.7%. Besides, the MIC in the data set on Staphylococcus aureus [1] is above 32 µg/mL. Besides, the CC50 in data set [2] was above 32 µg/mL. This compound also displayed an HC10 in the data set on Erythrocyte above 32 µg/mL.

Take `CC(=O)N1C(=O)C(C(=O)c2ccccc2)=C(O)/C1=C/c1ccccc1`: in the data set with Staphylococcus aureus [3], the inhibition at 32 µg/mL lay within 73.1 to 99.2%.

Consider `CC(=O)C1=C(O)/C(=C/c2ccc([N+](=O)[O-])cc2)N(C(C)=O)C1=O`, for which the inhibition at 32 µg/mL in the data set on Staphylococcus aureus [3] was determined as 38.6%.

Take `CC(=O)C1=C(O)/C(=C/c2ccccc2)N(C(C)=O)C1=O`: the inhibition at 32 µg/mL in the data set on Staphylococcus aureus [3] is 22.9 to 25.5%. Besides, the MIC in the data set with Staphylococcus aureus [1] was above 32 µg/mL. The CC50 in data set [2] is above 32 µg/mL. For the same compound, the HC10 with Erythrocyte is above 32 µg/mL.

`CCCC(=O)C1=C(O)/C(=C/c2ccccc2)N(C(C)=O)C1=O`: the inhibition at 32 µg/mL in the data set with Staphylococcus aureus [3] lay in the range of 73.1 to 99.2%. The MIC with Staphylococcus aureus [1] amounted to 32 µg/mL (≈ 107 µM). Moreover, the CC50 in data set [2] was above 32 µg/mL. Moreover, the HC10 with Erythrocyte was above 32 µg/mL.

For the origin of these results see ChEMBL document CHEMBL4627351, “Synthesis, biological evaluation and structure-activity relationships of 5-arylidene tetramic acids with antibacterial activity against methicillin-resistant Staphylococcus aureus” (Bioorg Med Chem Lett, 2020).
